From ChEMBL document CHEMBL4270546, “A novel Anti-Cancer Stem Cells compound optimized from the natural symplostatin 4 scaffold inhibits Wnt/β-catenin signaling pathway” (Eur J Med Chem, 2018)
Active and inactive are the calls of the source. The calls are words filed in the database; no cut-off is given here.

Tests used:
A-375 [1] = assay: Induction of apoptosis in human A375 cells assessed as late apoptotic cells at 1 uM after 48 hrs by Annexin V-FITC/propidium iodide staining based flow cytometry (reference value: 2.7%); assay type: functional
A-375 [2] = assay: Downregulation of beta-catenin protein expression in human A375 cells after 48 hrs by Western blot analysis; assay type: functional, cell-based
Outline: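 Cells treated with compound at different concentrations for 48 h. Western blot for STAT3, p-STAT3, β-catenin and c-Myc.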

A-375 [3] = assay: Anti-invasive activity against human A375 cells at 0.25 uM after 24 hrs by matrigel invasion assay; assay type: functional, cell-based
Outline: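 Cells seeded in the upper chamber of a transwell with a Matrigel-precoated filter, incubated with compound (0.25 μM) for 24 h. Invaded cells imaged and counted against an untreated control. Mean ± sd, n = 3, two-way ANOVA.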

A-375 [4] = assay: Induction of apoptosis in human A375 cells assessed as upregulation of cleaved PARP expression at 0.5 to 4 uM after 48 hrs by Western blot analysis; assay type: functional, cell-based
Outline: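 Cells treated with compound at different concentrations (0.5-4 μM) for 48 h. Lysates probed by Western blot for cleaved PARP, active caspase-3, Bax and p53.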

B16-F10 [5] = assay: Induction of apoptosis in mouse B16F10 cells assessed as early apoptotic cells at 2 uM after 48 hrs by Annexin V-FITC/propidium iodide staining based flow cytometry (reference value: 0.022%); assay type: functional
B16-F10 [6] = assay: Inhibition of colony formation in mouse B16F10 cells at 0.125 to 0.25 uM after 7 days by crystal violet staining based assay; assay type: functional, cell-based
Outline: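 Clonogenic long-term growth assay: A375 or B16F10 cells grown under continuous compound exposure for 7 days, then colonies quantified; mean ± sd, n = 3, two-way ANOVA.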

Homo sapiens [7] = species: Homo sapiens; assay: Inhibition of Wnt/beta-catenin signaling pathway (unknown origin) expressed in human 293T cells assessed as inhibition of TCF/LEF activity up to 100 uM after 48 hrs by luciferase reporter gene assay; assay type: cell-based
Outline: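 293T cells transfected with a TCF/LEF reporter plasmid were treated with compound at different concentrations for 48 h. Luciferase activity was measured and normalized to Renilla luciferase activity.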

Homo sapiens [8] = species: Homo sapiens; assay: Inhibition of Wnt/beta-catenin signaling pathway in human A375 cells assessed as reduction in STAT3 phosphorylation after 48 hrs by Western blot analysis; assay type: cell-based
Outline: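 A375 cells exposed to compound at several concentrations for 48 h; lysates immunoblotted for STAT3, p-STAT3, β-catenin and c-Myc.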

B16-F10 [9] = assay: Induction of apoptosis in mouse B16F10 cells assessed as live cells at 2 uM after 48 hrs by Annexin V-FITC/propidium iodide staining based flow cytometry (reference value: 97.6%); assay type: functional
A-375 [10] = assay: Induction of apoptosis in human A375 cells assessed as necrotic cells at 2 uM after 48 hrs by Annexin V-FITC/propidium iodide staining based flow cytometry (reference value: 2.39%); assay type: functional
A-375 [11] = assay: Induction of apoptosis in human A375 cells assessed as upregulation of p53 expression after 48 hrs by Western blot analysis
A-375 [12] = assay: Inhibition of ALDH+ subpopulation of human A375 cells assessed as ALDH+ cells at 0.5 after 48 hrs by flow cytometry (reference value: 25.7%); assay type: functional; parameters: scale not given: the % may be the effect or the level left
B16-F10 [13] = assay: Induction of apoptosis in mouse B16F10 cells assessed as early apoptotic cells at 1 uM after 48 hrs by Annexin V-FITC/propidium iodide staining based flow cytometry (reference value: 0.022%); assay type: functional
A-375 [14] = assay: Antimigratory activity against human A375 cells at 0.25 uM after 24 to 48 hrs by wound healing assay; assay type: functional, cell-based
Outline: (§1)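 Wound-healing scratch assay on cells treated with or without compound (0.25 μM). Images recorded at 0, 24 and 48 h, and migration distance quantified. Mean ± sd, n = 3, two-way ANOVA.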

A-375 [15] = assay: Inhibition of ALDH+ subpopulation of human A375 cells assessed as ALDH+ cells at 0.25 after 48 hrs by flow cytometry (reference value: 25.7%); assay type: functional; parameters: scale not given: the % may be the effect or the level left
A-375 [16] = assay: Induction of apoptosis in human A375 cells assessed as late apoptotic cells at 2 uM after 48 hrs by Annexin V-FITC/propidium iodide staining based flow cytometry (reference value: 2.7%); assay type: functional
B16-F10 [17] = assay: Antimigratory activity against mouse B16F10 cells at 0.25 uM after 24 hrs by transwell migration assay; assay type: functional, cell-based
Outline: (§2)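 Cells seeded in the upper chamber of a transwell and incubated with compound (0.25 μM) for 24 h. Cells migrated to the lower chamber were imaged and counted against an untreated control. Mean ± sd, n = 3, two-way ANOVA.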

B16-F10 [18] = assay: Induction of apoptosis in mouse B16F10 cells assessed as necrotic cells at 2 uM after 48 hrs by Annexin V-FITC/propidium iodide staining based flow cytometry (reference value: 1.86%); assay type: functional
B16-F10 [19] = assay: Antitumor activity against mouse B16F10 cells implanted in C57BL/6J mouse assessed as tumor growth inhibition at 15 mg/kg/day, ip measured after 24 days; assay type: functional, organism-based
Outline: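 C57BL/6J mice injected subcutaneously with B16F10 cells and treated with vehicle or compound. Tumor volume and body weight followed, and tumors dissected and weighed on day 24. Mean ± sd, n = 5, two-way ANOVA.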

Mus musculus = assay: Toxicity in C57BL/6J mouse implanted with mouse B16F10 cells assessed as change in body weight at 15 mg/kg/day, ip measured daily for 24 days; assay type: organism-based; settings: in vivo, 576 h
Outline: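 C57BL/6J mice carrying subcutaneous B16F10 cell grafts; vehicle and treated groups (n = 5) followed for body weight, with tumours dissected and weighed on day 24; mean ± sd, two-way ANOVA.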

A-375 [20] = assay: Induction of apoptosis in human A375 cells assessed as necrotic cells at 1 uM after 48 hrs by Annexin V-FITC/propidium iodide staining based flow cytometry (reference value: 2.39%); assay type: functional
B16-F10 [21] = assay: Induction of apoptosis in mouse B16F10 cells after 48 hrs by Annexin V-FITC/propidium iodide staining based flow cytometry; assay type: functional, cell-based
B16-F10 [22] = assay: Induction of apoptosis in mouse B16F10 cells assessed as late apoptotic cells at 1 uM after 48 hrs by Annexin V-FITC/propidium iodide staining based flow cytometry (reference value: 0.303%); assay type: functional
A-375 [23] = assay: Antiproliferative activity against human A375 cells after 48 hrs by MTT assay; assay type: functional, cell-based; settings: A-375, 48 h
B16-F10 [24] = assay: Antimigratory activity against mouse B16F10 cells at 0.25 uM after 24 to 48 hrs by wound healing assay; assay type: functional, cell-based; outline: as §1
A-375 [25] = assay: Induction of apoptosis in human A375 cells assessed as upregulation of Bax expression after 48 hrs by Western blot analysis
B16-F10 [26] = assay: Inhibition of ALDH+ subpopulation of mouse B16F10 cells assessed as ALDH+ cells at 0.5 after 48 hrs by flow cytometry (reference value: 26.7%); assay type: functional; parameters: scale not given: the % may be the effect or the level left
B16-F10 [27] = assay: Antiproliferative activity against mouse B16F10 cells after 48 hrs by MTT assay; assay type: functional, cell-based; settings: B16-F10, 48 h
B16-F10 [28] = assay: Induction of apoptosis in mouse B16F10 cells assessed as late apoptotic cells at 2 uM after 48 hrs by Annexin V-FITC/propidium iodide staining based flow cytometry (reference value: 0.303%); assay type: functional
A-375 [29] = assay: Antimigratory activity against human A375 cells at 0.25 uM after 24 hrs by transwell migration assay; assay type: functional, cell-based; outline: as §2

In the case of `CC[C@H](C)[C@H](NC(=O)OCc1ccccc1)C(=O)N[C@@H](CC(C)C)C(=O)N[C@@H](CC(C)C)C(=O)N[C@@H](C)/C=C/C(=O)N1C(=O)C=C(OC)[C@@H]1C(C)C`, the Activity (A-375 [1]) is reported as 4.48%, the Activity (A-375 [2]) is reported as “Dose-dependent effect” and the Activity (A-375 [3]) is reported as “Active”. The Activity (A-375 [4]) was “Active”, the Activity (B16-F10 [5]) was 31.8% and the inhibition (B16-F10 [6]) was “Active”. For the same compound, the inhibition (Homo sapiens [7]) was “Active”, the inhibition (Homo sapiens [8]) was “Dose-dependent effect” and the Activity (B16-F10 [9]) was 31.5%. The Activity (A-375 [10]) was 2.87%, the p53 upregulation (A-375 [11]) was “Dose-dependent effect” and the Activity (A-375 [12]) was 8.81%. For the same compound, the Activity (B16-F10 [13]) was 8.74%, the Activity (A-375 [14]) was “Active” and the Activity (A-375 [15]) was 13.3%. The Activity (A-375 [16]) was 8.11%, the Activity (B16-F10 [17]) was “Active” and the Activity (B16-F10 [18]) was 3.92%. For the same compound, the TGI (B16-F10 [19]) was “Active”, the Activity (Mus musculus) was “Non-Toxic” and the Activity (A-375 [20]) was 4.16%. For the same compound, the Activity (B16-F10 [21]) was “Dose-dependent effect”, the Activity (B16-F10 [22]) was 4.05% and the IC50 (A-375 [23]) was 801 nM. The Activity (B16-F10 [24]) was “Active”, the Bax upregulation (A-375 [25]) was “Dose-dependent effect” and the Activity (B16-F10 [26]) was 11.8%. For the same compound, the IC50 (B16-F10 [27]) was 522 nM, the Activity (B16-F10 [28]) was 32.9% and the Activity (A-375 [29]) was “Active”.
